Source: ChEMBL document CHEMBL1268870 (J Med Chem, 2010)
pEC50, pIC50: −log10 of the molar value. The source made the active and inactive calls. The rule behind the calls is not given here.

Columns and labels:
[1] = biological target: T1, 5-hydroxytryptamine receptor 3A (Homo sapiens) (UniProt P46098); assay: Displacement of [3H]GR65630 from 5HT3A receptor expressed in Xenopus oocyte
T1 sequence (whole entry): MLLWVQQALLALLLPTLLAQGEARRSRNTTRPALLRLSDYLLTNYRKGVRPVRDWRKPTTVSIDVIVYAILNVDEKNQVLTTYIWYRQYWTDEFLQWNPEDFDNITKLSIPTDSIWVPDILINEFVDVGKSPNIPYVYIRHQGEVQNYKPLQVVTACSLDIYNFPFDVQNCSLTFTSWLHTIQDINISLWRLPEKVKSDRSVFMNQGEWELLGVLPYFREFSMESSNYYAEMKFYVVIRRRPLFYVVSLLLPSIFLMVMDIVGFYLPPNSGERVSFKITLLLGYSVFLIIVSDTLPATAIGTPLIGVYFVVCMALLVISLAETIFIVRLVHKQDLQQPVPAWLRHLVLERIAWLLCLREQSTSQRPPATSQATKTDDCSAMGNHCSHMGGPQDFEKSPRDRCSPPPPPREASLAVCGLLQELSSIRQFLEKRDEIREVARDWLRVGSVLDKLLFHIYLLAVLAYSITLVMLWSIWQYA

[2] = biological target: T2, GABA-A receptor; alpha-1/beta-2/gamma-2 (Homo sapiens) (UniProt P14867+P47870+P18507); assay: Allosteric modulation of human GABAA alpha-1-beta-2-gamma-2 receptor expressed in Xenopus laevis assessed as enhancement of [3H]flunitrazepam binding up to 10 uM
[3] = Inhibition of Torpedo nAChR expressed in Xenopus oocyte assessed as inhibition of ACh-induced channel current
[4] = biological target: T2, GABA-A receptor; alpha-1/beta-2/gamma-2 (Homo sapiens); assay: Agonist activity at human GABA-A alpha-1-beta-2-gamma-2 receptor expressed in Xenopus laevis assessed as increase in channel current at 10 uM by electrophysiology relative to control; type: functional
Xenopus laevis = assay: Anesthetic potency in Xenopus laevis; type: functional, organism-based
[5] = biological target: T1, 5-hydroxytryptamine receptor 3A (Homo sapiens); assay: Inhibition of 5HT3A receptor expressed in Xenopus oocyte at 9 uM
How it was run: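 Oocytes injected with ~50 ng human 5-HT3A cRNA. Two-electrode voltage clamp at −50 mV, room temperature, ND96. Compound was pre-applied for 30 s, then co-applied with 100 μM 5-HT for 30 s. Peak current was expressed as a percentage of the mean of the flanking 100 μM 5-HT control currents. Fixed compound concentration of 9 μM.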

[6] = biological target: T2, GABA-A receptor; alpha-1/beta-2/gamma-2 (Homo sapiens); assay: Agonist activity at human GABAA alpha-1-beta-2-gamma-2 mutant receptor expressed in Xenopus laevis assessed as increase in channel current at 5 uM by electrophysiology relative to control; type: functional
How it was run: (§1)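 Oocytes expressing human α1β2(M286W)γ2L GABA-A receptor. Two-electrode voltage clamp at −50 mV, room temperature, ND96 pH 7.5. […] Applications lasted 15–20 s with ~3 min washes.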

[7] = biological target: T2, GABA-A receptor; alpha-1/beta-2/gamma-2 (Homo sapiens); assay: Agonist activity at human GABA-A alpha-1-beta-2-gamma-2 receptor expressed in Xenopus laevis assessed as increase in channel current at 5 uM by electrophysiology relative to control; type: functional
[8] = biological target: T2, GABA-A receptor; alpha-1/beta-2/gamma-2 (Homo sapiens); assay: Agonist activity at human GABAA alpha-1-beta-2-gamma-2 mutant receptor expressed in Xenopus laevis assessed as increase in channel current at 10 uM by electrophysiology relative to control; type: functional; how it was run: as §1
Torpedo = assay: Binding affinity to Torpedo nAChR assessed as photoincorporation in to membrane; type: cell membranes; conditions: tested as the 3H-labelled form
How it was run: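 Torpedo californica nAChR-rich membranes at 2 mg/mL in Torpedo saline pH 7.0 with 1 mM oxidized glutathione. Incubated 40 min at room temperature with 0.3 μM tritiated probe, ± carbamylcholine, proadifen, tetracaine or PCP, then irradiated at 365 nm for 30 min on ice. Subunits separated by SDS-PAGE. Incorporation measured by fluorography and by scintillation counting of excised bands (two parallel labelings).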

Homo sapiens = organism: Homo sapiens; assay: Agonist activity at human GABA-A alpha-1-beta-2-gamma-2 receptor expressed in Xenopus laevis assessed as increase in channel current at saturated concentration by electrophysiology relative to control; type: functional
[9] = biological target: T1, 5-hydroxytryptamine receptor 3A (Homo sapiens); assay: Inhibition of 5HT3A receptor expressed in Xenopus oocyte at 20 uM
[10] = biological target: T2, GABA-A receptor; alpha-1/beta-2/gamma-2 (Homo sapiens); assay: Allosteric modulation of human GABAA alpha-1-beta-2-gamma-2 receptor expressed in Xenopus laevis assessed as enhancement of [3H]mucimol binding up to 10 uM

In the case of `CCOC(=O)c1cncn1[C@H](C)c1ccccc1`, the Activity [1] was “inactive” and the Activity [2] was “Active”.
`CCOC(=O)c1cncn1[C@H](C)c1ccc(C2(C(F)(F)F)N=N2)cc1` gave a pIC50 [3] of 4.95, an Imax [4] of 0.73% and a pEC50 (Xenopus laevis) of 4.77. For the same compound, the inhibition [5] was 34%.
Work on `CCOC(=O)c1cncn1[C@@H](C)c1ccc(C2(C(F)(F)F)N=N2)cc1` yielded a fold change (FC) [6] of 1.8, a pIC50 [3] of 5.33 and a fold change (FC) [7] of 2.2. It also gave an Imax [4] of 0.9%, a fold change (FC) [4] of 3 and a fold change (FC) [8] of 2.2. For the same compound, the pEC50 (Xenopus laevis) was 5.31 and the inhibition [5] was 29%.
In the case of `CCOC(=O)c1cncn1C(C)c1ccc(C2(C(F)(F)F)N=N2)cc1` (stereo unspecified), the Activity (Torpedo) was “Active”, the Activity [1] was “inactive” and the pIC50 [3] was 5.39. For the same compound, the Activity [2] was “inactive”, the Activity (Homo sapiens) was 1.3% and the inhibition [9] was 1.7%. The Activity [10] was “inactive”.
